Here are results for eleven compounds from ChEMBL document CHEMBL4257496, “Discovery and biological evaluation of N5-substituted 6,7-dioxo-6,7-dihydropteridine derivatives as potent Bruton's tyrosine kinase inhibitors” (Medchemcomm, 2018).

The target of test [1] is T1, Tyrosine-protein kinase BTK (Homo sapiens, UniProt Q06187). Briefly: Inhibition of recombinant human full-length N-terminal His6-tagged BTK expressed in baculovirus infected Sf21insect cells using poly (4:1 Glu, Tyr) as substrate measured after 1 hr by ELISA.
T1 sequence (Q06187 whole entry): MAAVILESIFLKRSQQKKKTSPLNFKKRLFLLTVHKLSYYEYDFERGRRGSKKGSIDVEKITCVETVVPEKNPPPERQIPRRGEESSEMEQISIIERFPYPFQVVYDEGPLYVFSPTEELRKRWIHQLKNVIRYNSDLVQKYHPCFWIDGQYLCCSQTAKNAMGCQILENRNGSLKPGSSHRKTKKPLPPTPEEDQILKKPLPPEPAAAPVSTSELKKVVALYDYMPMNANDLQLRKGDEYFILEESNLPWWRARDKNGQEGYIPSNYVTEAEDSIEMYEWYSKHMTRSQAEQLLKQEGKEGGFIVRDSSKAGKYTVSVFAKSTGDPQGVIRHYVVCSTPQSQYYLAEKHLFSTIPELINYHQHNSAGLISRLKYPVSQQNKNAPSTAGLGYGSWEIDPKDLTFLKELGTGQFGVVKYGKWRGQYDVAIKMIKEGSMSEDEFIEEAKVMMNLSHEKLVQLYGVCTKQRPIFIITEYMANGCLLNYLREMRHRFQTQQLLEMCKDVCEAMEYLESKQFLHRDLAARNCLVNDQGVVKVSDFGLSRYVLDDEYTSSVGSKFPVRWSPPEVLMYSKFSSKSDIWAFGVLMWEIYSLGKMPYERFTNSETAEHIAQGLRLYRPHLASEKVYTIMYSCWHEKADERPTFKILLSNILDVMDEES
The target in test [2] is T1, Tyrosine-protein kinase BTK. Briefly: Inhibition of anti-IgM-stimulated BTK activation in human Ramos cells assessed as reduction in PLCgamma2 phosphorylation at Y759 residue at 5 nM preincubated for 1.5 hrs followed by anti-IgM stimulation and measured after 15 mins by Western blot analysis. Format: cell-based. The essentials:
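Ramos cells were serum-starved 2 h and treated with compound for 1.5 h. They were then stimulated with anti-IgM (2.5 μg mL–1) for 15 min. Cells were lysed by boiling 30 min in Tris-HCl pH 6.8/DTT/SDS buffer and analysed by western blot. Blots were probed for BTK, p-BTK (Tyr223), PLCγ2 and p-PLCγ2, with β-actin or α-tubulin as loading controls.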
(A western blot detects proteins with antibodies after separation by electrophoresis.)

Test [3] relates to Ramos. Briefly: Antiproliferative activity against human Ramos cells after 72 hrs by MTT assay. The class given is functional, cell-based. The essentials:
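Ramos Burkitt's lymphoma cells (RPMI-1640 with 10% FBS, 37 °C, 5% CO2) were seeded and grown 2 h, then exposed to a range of concentrations in PBS, each in triplicate, for 72 h. MTT was added for 4 h at 37 °C, followed by SDS lysis buffer, and absorbance was read at 570 nm. Inhibition rate = [1 – (A treated/A control)] × 100%. Values are means ± SD of at least two independent determinations.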
A general note: Tetrazolium assays rely on reduction of a dye to a coloured formazan, in cell work by metabolically active cells.

The target in test [4] is T1, Tyrosine-protein kinase BTK. Briefly: Inhibition of anti-IgM-induced BTK phosphorylation at Y223 residue in human Ramos cells at 5 nM preincubated for 1.5 hrs followed by anti-IgM stimulation and measured after 15 mins by Western blot analysis.
For test [5], the target named is Epidermal growth factor receptor (Homo sapiens) (UniProt P00533). Briefly: Inhibition of EGFR (unknown origin) at 100 nM using poly (4:1 Glu, Tyr) as substrate measured after 1 hr by ELISA. The method, boiled down: (§1)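 ELISA kinase assay. Poly(Glu,Tyr)4:1 substrate was precoated at 20 μg mL–1. Active kinase was incubated with compound in 50 mM HEPES pH 7.4, 20 mM MgCl2, 0.1 mM MnCl2, 0.2 mM Na3VO4, 1 mM DTT and 5 μM ATP at 37 °C for 1 h. Phosphotyrosine was detected with anti-phosphotyrosine PY99 and an HRP secondary antibody, developed with OPD, and absorbance was read at 492 nm.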
Sequence of Epidermal growth factor receptor (Homo sapiens) (P00533 whole entry): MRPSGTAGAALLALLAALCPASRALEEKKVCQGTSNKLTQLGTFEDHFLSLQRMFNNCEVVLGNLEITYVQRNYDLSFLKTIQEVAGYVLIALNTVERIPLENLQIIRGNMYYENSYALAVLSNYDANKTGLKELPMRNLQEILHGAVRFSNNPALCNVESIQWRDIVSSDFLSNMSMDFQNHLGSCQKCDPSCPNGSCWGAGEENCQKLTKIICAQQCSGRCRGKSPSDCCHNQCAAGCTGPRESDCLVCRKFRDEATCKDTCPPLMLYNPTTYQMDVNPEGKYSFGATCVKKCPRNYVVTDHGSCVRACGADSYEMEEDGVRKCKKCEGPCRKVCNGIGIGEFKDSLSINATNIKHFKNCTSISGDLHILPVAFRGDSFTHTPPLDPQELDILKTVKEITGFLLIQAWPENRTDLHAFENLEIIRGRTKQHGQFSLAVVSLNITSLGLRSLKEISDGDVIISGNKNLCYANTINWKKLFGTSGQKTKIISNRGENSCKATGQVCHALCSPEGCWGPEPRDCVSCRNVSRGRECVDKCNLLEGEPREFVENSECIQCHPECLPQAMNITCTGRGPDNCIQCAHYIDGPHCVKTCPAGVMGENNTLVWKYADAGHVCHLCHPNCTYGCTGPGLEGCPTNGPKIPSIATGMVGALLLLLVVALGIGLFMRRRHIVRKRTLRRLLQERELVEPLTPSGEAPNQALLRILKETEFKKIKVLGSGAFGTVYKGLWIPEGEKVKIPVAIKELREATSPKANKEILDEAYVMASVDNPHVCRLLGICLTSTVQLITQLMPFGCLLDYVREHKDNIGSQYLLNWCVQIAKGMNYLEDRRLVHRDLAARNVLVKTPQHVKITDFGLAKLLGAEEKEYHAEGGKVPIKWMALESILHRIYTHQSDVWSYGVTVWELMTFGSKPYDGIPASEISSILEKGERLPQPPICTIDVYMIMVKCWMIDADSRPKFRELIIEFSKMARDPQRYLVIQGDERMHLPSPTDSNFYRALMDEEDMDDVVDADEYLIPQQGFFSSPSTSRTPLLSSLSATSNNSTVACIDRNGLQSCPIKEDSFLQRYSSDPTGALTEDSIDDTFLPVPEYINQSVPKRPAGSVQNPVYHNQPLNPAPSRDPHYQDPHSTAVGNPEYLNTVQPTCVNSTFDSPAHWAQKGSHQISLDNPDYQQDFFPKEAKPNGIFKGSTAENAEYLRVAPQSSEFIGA

Test [6] is filed under the species Homo sapiens. Briefly: Selectivity ratio of IC50 for EGFR (unknown origin) to IC50 for recombinant human full-length N-terminal His6-tagged BTK expressed in baculovirus infected Sf21insect cells.
Test [7] concerns the target Receptor tyrosine-protein kinase erbB-2 (Homo sapiens) (UniProt P04626). Briefly: Inhibition of ErbB2 (unknown origin) at 100 nM using poly (4:1 Glu, Tyr) as substrate measured after 1 hr by ELISA relative to control. The method, boiled down: as §1
In test [8] the target is Receptor tyrosine-protein kinase erbB-4 (Homo sapiens) (UniProt Q15303). Briefly: Inhibition of ErbB4 (unknown origin) at 100 nM using poly (4:1 Glu, Tyr) as substrate measured after 1 hr by ELISA. The method, boiled down:
as §1

For test [9], the target named is T2, Tyrosine-protein kinase ITK/TSK (Homo sapiens) (UniProt Q08881).
T2 sequence (whole entry): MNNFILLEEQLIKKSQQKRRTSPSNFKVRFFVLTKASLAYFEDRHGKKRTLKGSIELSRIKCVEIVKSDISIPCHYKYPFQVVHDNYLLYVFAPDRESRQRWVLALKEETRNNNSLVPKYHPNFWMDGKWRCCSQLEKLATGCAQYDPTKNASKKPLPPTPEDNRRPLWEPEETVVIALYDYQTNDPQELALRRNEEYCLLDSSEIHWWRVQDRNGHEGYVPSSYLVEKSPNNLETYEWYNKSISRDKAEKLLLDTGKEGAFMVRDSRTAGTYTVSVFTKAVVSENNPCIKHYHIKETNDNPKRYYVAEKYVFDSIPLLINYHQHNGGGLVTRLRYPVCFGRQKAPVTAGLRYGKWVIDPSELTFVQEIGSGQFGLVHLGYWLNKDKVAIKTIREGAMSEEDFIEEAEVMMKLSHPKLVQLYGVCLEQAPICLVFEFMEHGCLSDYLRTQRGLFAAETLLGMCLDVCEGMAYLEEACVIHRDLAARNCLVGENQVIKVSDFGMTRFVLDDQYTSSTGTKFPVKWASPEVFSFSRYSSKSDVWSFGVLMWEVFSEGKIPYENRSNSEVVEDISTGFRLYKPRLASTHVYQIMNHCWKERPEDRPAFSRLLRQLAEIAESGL
Briefly: Inhibition of ITK (unknown origin) at 100 nM using poly (4:1 Glu, Tyr) as substrate measured after 1 hr by ELISA relative to control. The essentials:
as §1
Background: An ELISA detects its analyte on a solid surface through an enzyme-linked reagent.

Test [10] addresses Proto-oncogene tyrosine-protein kinase receptor Ret (Homo sapiens) (UniProt P07949). Briefly: Inhibition of RET (unknown origin) at 100 nM using poly (4:1 Glu, Tyr) as substrate measured after 1 hr by ELISA relative to control. The essentials:
as §1

Each structure is given as a SMILES string. pIC50: −log10 of the molar value. The source made the active and inactive calls. The calls are words filed in the database; no cut-off is given here.

Sequence of Receptor tyrosine-protein kinase erbB-2 (Homo sapiens) (P04626 whole entry): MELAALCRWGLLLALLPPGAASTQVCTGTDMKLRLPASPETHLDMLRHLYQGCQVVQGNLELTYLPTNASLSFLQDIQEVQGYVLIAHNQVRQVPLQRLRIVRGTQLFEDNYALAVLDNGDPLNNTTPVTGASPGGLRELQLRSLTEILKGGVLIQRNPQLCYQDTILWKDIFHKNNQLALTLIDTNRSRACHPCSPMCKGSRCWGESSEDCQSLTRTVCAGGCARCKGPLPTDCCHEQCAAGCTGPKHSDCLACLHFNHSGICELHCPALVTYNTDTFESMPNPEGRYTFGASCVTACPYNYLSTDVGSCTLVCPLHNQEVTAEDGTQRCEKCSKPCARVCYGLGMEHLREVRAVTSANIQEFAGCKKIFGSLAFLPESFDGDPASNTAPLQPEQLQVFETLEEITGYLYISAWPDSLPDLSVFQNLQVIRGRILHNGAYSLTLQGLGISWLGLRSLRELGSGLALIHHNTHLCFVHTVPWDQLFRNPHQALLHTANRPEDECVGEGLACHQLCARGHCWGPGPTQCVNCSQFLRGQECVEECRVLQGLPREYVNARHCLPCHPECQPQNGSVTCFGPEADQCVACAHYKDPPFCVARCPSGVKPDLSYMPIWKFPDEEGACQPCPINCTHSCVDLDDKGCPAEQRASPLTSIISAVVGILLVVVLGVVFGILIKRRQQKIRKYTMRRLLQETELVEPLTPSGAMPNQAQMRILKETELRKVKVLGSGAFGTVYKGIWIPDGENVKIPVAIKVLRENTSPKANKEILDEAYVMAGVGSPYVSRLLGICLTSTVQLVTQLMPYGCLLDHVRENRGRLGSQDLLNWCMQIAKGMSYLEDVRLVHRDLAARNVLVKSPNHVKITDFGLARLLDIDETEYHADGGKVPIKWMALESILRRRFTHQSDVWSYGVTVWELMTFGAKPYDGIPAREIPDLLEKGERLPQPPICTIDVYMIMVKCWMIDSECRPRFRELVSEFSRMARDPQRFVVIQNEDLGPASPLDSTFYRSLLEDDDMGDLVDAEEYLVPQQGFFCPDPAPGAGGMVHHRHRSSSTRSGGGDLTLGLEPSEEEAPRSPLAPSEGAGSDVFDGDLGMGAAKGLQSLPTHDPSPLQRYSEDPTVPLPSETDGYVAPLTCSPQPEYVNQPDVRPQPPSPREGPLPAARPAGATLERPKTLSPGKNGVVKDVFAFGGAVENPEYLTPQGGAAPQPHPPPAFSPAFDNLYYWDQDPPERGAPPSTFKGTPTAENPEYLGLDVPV
Sequence of Receptor tyrosine-protein kinase erbB-4 (Homo sapiens) (Q15303 whole entry): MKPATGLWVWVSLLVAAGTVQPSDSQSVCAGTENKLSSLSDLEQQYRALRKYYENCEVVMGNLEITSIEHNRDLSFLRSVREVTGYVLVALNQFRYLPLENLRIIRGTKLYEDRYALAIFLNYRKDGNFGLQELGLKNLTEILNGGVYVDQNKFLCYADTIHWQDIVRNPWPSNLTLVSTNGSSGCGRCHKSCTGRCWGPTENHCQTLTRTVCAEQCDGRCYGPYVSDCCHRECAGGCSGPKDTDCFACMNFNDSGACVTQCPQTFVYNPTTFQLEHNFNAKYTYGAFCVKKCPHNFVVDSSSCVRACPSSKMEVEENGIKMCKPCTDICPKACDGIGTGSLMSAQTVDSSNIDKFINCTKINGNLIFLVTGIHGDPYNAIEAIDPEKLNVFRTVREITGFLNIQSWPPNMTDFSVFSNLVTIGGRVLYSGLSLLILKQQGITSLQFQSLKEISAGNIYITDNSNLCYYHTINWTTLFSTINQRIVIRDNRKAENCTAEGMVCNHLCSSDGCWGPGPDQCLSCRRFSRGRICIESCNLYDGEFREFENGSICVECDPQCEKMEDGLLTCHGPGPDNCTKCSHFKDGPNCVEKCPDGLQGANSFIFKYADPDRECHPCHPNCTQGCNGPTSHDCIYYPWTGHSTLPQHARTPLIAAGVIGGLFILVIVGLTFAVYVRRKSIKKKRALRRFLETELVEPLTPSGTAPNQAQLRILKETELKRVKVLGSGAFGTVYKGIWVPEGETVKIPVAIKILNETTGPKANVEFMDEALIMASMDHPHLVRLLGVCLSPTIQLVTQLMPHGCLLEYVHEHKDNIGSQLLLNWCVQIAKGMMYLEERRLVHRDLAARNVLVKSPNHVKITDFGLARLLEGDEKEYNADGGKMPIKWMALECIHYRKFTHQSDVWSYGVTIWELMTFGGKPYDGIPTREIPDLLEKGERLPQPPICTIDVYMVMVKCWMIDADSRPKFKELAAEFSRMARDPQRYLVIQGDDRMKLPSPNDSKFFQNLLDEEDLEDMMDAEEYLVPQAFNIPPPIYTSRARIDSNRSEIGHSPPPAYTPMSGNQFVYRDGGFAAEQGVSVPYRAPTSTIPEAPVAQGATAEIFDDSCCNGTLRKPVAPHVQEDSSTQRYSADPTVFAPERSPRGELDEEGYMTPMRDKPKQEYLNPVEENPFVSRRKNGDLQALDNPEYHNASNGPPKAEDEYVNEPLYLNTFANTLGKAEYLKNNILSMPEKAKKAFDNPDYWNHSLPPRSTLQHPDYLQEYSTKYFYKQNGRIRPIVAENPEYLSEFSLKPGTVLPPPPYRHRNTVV

By pIC50 is commonly meant the IC50 on a negative log10 scale, so that one unit is a factor of ten. Regarding `C=CC(=O)Nc1cccc(-n2c(=O)c(=O)n(C)c3cnc(Nc4ccc(N5CCN(C)CC5)cc4OC)nc32)c1`, the pIC50 in [1] was 6.63.

Consider `C=CC(=O)Nc1cccc(-n2c(=O)c(=O)n(CCC)c3cnc(Nc4ccc(N5CCN(C)CC5)cc4OC)nc32)c1`, for which the pIC50 in test [1] was 7.66.

As usually defined, the inhibition is the relative decrease from the control value, in per cent. On to `C=CC(=O)Nc1cccc(-n2c(=O)c(=O)[nH]c3cnc(Nc4ccc(N5CCN(C)CC5)cc4OC)nc32)c1`, for which the inhibition entry in test [2] and in test [4] was “inactive” each time. Further, the pIC50 in [1] was 8.27; in test [3] it was below 4.00.

As to `C=CC(=O)Nc1cccc(-n2c(=O)c(=O)n(C(C)C)c3cnc(Nc4ccc(OCCN(C)C)cc4OC)nc32)c1`, the pIC50 in [1] was 7.50.

Take `C=CC(=O)Nc1cccc(-n2c(=O)c(=O)n(C(C)C)c3cnc(Nc4ccc(N5CCC(N6CCN(C)CC6)CC5)cc4OC)nc32)c1`: the negative logarithm of the IC50 (pIC50) in test [1] was 7.89.

Regarding `C=CC(=O)Nc1cccc(-n2c(=O)c(=O)n(C(C)C)c3cnc(Nc4ccc(N5CCN(C)CC5)cc4OC)nc32)c1`, the pIC50 in test [1] is 7.32. Also, the inhibition entry in [5] and in [8] was “Active” in each case. The Ratio IC50 in test [6] stood at 23. In addition, the inhibition in test [7] and in test [9] was below 35% each time.

With `C=CC(=O)Nc1cccc(-n2c(=O)c(=O)n(CC)c3cnc(Nc4ccc(N5CCN(C)CC5)cc4OC)nc32)c1`, in [1], the pIC50 was 7.76.

Turning to `C=CC(=O)Nc1cccc(-n2c(=O)c(=O)n(C(C)C)c3cnc(Nc4ccc(N5CCN(C)CC5)c(C)c4)nc32)c1`, the inhibition result in test [2], in test [5], in test [8] and in [4] was “Active” throughout. Further, the pIC50 in test [1] is 8.72; in test [3], 5.03. The inhibition in test [10] is above 70%; in test [7], below 35%; in [9], below 35%.

`C=CC(=O)Nc1cccc(-n2c(=O)c(=O)n(C(C)C)c3cnc(Nc4ccc(N(C)CCN(C)C)cc4OC)nc32)c1`: the pIC50 in test [1] is 7.68.

Regarding `C=CC(=O)Nc1cccc(-n2c(=O)c(=O)n(C(C)C)c3cnc(Nc4ccc(N5CCN(C)CC5)c(OC)c4)nc32)c1`, the inhibition result in test [2], in test [5], in test [8] and in test [4] was “Active” each time. The pIC50 in [1] is 8.62; in test [3] it was 5.00. Further, the inhibition in [10] is above 70%; in test [7], below 35%; in test [9], below 35%.

For `C=CC(=O)N1CCC[C@@H](n2nc(-c3ccc(Oc4ccccc4)cc3)c3c(N)ncnc32)C1` [IBRUTINIB], the pIC50 in test [3] is 5.21.
